What was measured:
[1] = Dose linearity study: single IV dose PK, noncompartmental analysis; assay type: in vivo, female BALB/c mice; details: for β, slope of Ln(AUC0-∞) versus Ln(dose): 2–60 mg/kg IV, power model; for AUC(0-inf) / Cmax / Tmax / Vd / half-life / AUC(0-t) / clearance: female, BALB/c, mouse, iv; for AUC(0-inf) / Cmax / Tmax / Vd / half-life / AUC(0-t) / clearance / AUC0-t/dose / AUC0-∞ /dose / AUC0–360/dose / AUCextrap / Cmax/dose / Tlast: plasma; for clearance: CL; for AUC extrapolated beyond 24 h in tissues: tissues with a quantifiable 24 h sample; for 0–24 h feces / 0–24 h urine: unchanged drug
In short: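 Single ~30 s tail-vein bolus of test compound in 12% captisol (pH 4, acetic acid), 2.0, 6.0, 20 or 60 mg/kg, female BALB/c mice 5–7 weeks old, N=3 per time point. Plasma and tissues taken 5–1,440 min; pooled 24 h urine/feces from metabolic cages. LC-MS/MS with [D7] internal standard. NCA, Bailer AUC. Dose linearity via slope of Ln AUC0-∞ versus Ln dose against β=1.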

[2] = Plasma protein binding by rapid equilibrium dialysis; assay type: in vitro ADME; details: BALB/c, mouse
In short: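 Rapid equilibrium dialysis: freshly spiked BALB/c mouse plasma against PBS, 37 °C for 24 h. Test compound at 300–100,000 ng/mL with <0.1% final organic solvent, triplicate. Fraction unbound in plasma determined from chamber concentrations.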

[3] = clinical; cited from earlier work
[4] = tested on: P-glycoprotein (P-gp/Mdr1); details: on the BBB; cited from earlier work

β, slope of Ln(AUC0-∞) versus Ln(dose) ([1]; Brain): 1.17 (95% CI: 0.786 – 1.56)
β, slope of Ln(AUC0-∞) versus Ln(dose) ([1]; Kidney): 1.35 (95% CI: 0.960 – 1.73)
β, slope of Ln(AUC0-∞) versus Ln(dose) ([1]; Lung): 1.30 (95% CI: 0.804 – 1.79)
unchanged drug recovered in feces ([1]; across all groups (2–60 mg/kg IV), 0–24 h): < 4%
increase in volume of distribution (Vd) ([1]; between 2 and 60 mg/kg IV): more than 3 fold
AUC(0-inf) ([1]; 2 mg/kg): 867 ng·h/mL
Cmax ([1]; 2 mg/kg): 1480 ng/mL
Tmax ([1]; 2 mg/kg): 5 min
Vd ([1]; 2 mg/kg): 8.49 L/kg
half-life ([1]; 2 mg/kg): 2.55 h
AUC(0-t) ([1]; 2 mg/kg, AUC0-t, 2.0 mg/kg IV): 765 ng·h/mL
AUC(0-t) ([1]; 2 mg/kg, AUC0–360, plasma, 2.0 mg/kg IV): 765 ng·h/mL
AUC(0-inf) ([1]; 6 mg/kg): 2450 ng·h/mL
Cmax ([1]; 6 mg/kg): 3470 ng/mL
Tmax ([1]; 6 mg/kg): 5 min
Vd ([1]; 6 mg/kg): 9.63 L/kg
half-life ([1]; 6 mg/kg): 2.73 h
AUC(0-t) ([1]; 6 mg/kg, AUC0-t, 6.0 mg/kg IV): 2100 ng·h/mL
AUC(0-t) ([1]; 6 mg/kg, AUC0–360, plasma, 6.0 mg/kg IV): 2100 ng·h/mL
AUC(0-inf) ([1]; 20 mg/kg): 10200 ng·h/mL
Cmax ([1]; 20 mg/kg): 10200 ng/mL
Tmax ([1]; 20 mg/kg): 5 min
Vd ([1]; 20 mg/kg): 11.9 L/kg
half-life ([1]; 20 mg/kg): 4.22 h
AUC(0-t) ([1]; 20 mg/kg, AUC0-t, 20 mg/kg IV): 10100 ng·h/mL
AUC(0-t) ([1]; 20 mg/kg, AUC0–360, plasma, 20 mg/kg IV): 7070 ng·h/mL
clearance ([1]; 20 mg/kg, calculated using AUC0-∞, 20 mg/kg IV): 32.6 mL/min/kg
clearance ([1]; 20 mg/kg, calculated using AUC0–360, 20 mg/kg IV): 47.2 mL/min/kg
AUC(0-inf) ([1]; 60 mg/kg): 35400 ng·h/mL
Cmax ([1]; 60 mg/kg): 21200 ng/mL
Tmax ([1]; 60 mg/kg): 5 min
Vd ([1]; 60 mg/kg): 25.6 L/kg
half-life ([1]; 60 mg/kg): 10.5 h
AUC(0-t) ([1]; 60 mg/kg, AUC0-t, 60 mg/kg IV): 29400 ng·h/mL
AUC(0-t) ([1]; 60 mg/kg, AUC0–360, plasma, 60 mg/kg IV): 15500 ng·h/mL
AUC0-t/dose ([1]; 2.0 mg/kg IV): 23.0
AUC0-∞ /dose ([1]; 2.0 mg/kg IV): 26.0
AUC0–360/dose ([1]; 2.0 mg/kg IV): 23.0
AUCextrap ([1]; 2.0 mg/kg IV): 11.7%
Cmax/dose ([1]; 2.0 mg/kg IV): 0.738
Tlast ([1]; 2.0 mg/kg IV): 360 min
AUC0-t/dose ([1]; 6.0 mg/kg IV): 21.1
AUC0-∞ /dose ([1]; 6.0 mg/kg IV): 24.6
AUC0–360/dose ([1]; 6.0 mg/kg IV): 21.1
AUCextrap ([1]; 6.0 mg/kg IV): 14.2%
Cmax/dose ([1]; 6.0 mg/kg IV): 0.578
Tlast ([1]; 6.0 mg/kg IV): 360 min
AUC0-t/dose ([1]; 20 mg/kg IV): 30.3
AUC0-∞ /dose ([1]; 20 mg/kg IV): 30.7
AUC0–360/dose ([1]; 20 mg/kg IV): 21.2
AUCextrap ([1]; 20 mg/kg IV): 1.39%
Cmax/dose ([1]; 20 mg/kg IV): 0.512
AUC0-t/dose ([1]; 60 mg/kg IV): 29.4
AUC0-∞ /dose ([1]; 60 mg/kg IV): 35.4
AUC0–360/dose ([1]; 60 mg/kg IV): 15.5
AUCextrap ([1]; 60 mg/kg IV): 17.0%
Cmax/dose ([1]; 60 mg/kg IV): 0.353
AUC extrapolated beyond 24 h in tissues ([1]; 60 mg/kg): > 20%
AUC extrapolated beyond 24 h in tissues ([1]; 2, 6 and 20 mg/kg groups): < 3%
0–24 h feces ([1]; 2.0 mg/kg IV): 1.78 % dose
0–24 h urine ([1]; 2.0 mg/kg IV): 40.6 % dose
0–24 h feces ([1]; 6.0 mg/kg IV): 3.41 % dose
0–24 h urine ([1]; 6.0 mg/kg IV): 49.2 % dose
0–24 h feces ([1]; 20 mg/kg IV): 1.48 % dose
0–24 h urine ([1]; 20 mg/kg IV): 55.8 % dose
0–24 h feces ([1]; 60 mg/kg IV): 2.02 % dose
0–24 h urine ([1]; 60 mg/kg IV, 60 mg/kg): 28 % dose
fraction unbound at 24 h, 300 ng/mL [2]: 0.028
fraction unbound at 24 h, 100000 ng/mL [2]: 0.0427
SMILES: CNCc1ccc(-c2cc(-c3nc(-c4ccc(S(=O)(=O)C(C)C)cc4)cnc3N)on2)cc1 [berzosertib]
dose up to which plasma PK is dose-proportionate [3]: up to 240 mg/m^2
efflux transporter substrate [4]: substrate

— PMC11390321 (Cancer chemotherapy and pharmacology, 2024)
